Assay outcomes (PubChem BioAssay)
The list is not random: actives were taken first. Their share in the collection is about 2.4%.
Myeloid diff 2: promotes myeloid progenitor differentiation; 360,000 compounds, 1% hits; AID 624256; ER-HoxA9 myeloid progenitors, lysozyme-GFP differentiation, flow cytometry; calls only at 10 µM;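 active = normalized GFP-positive differentiation at or above the plate's own cutoff, the solvent-only control mean plus 3 SD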;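 note: cells exposed to compound for four days before flow analysis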
DAGLB inhibitor: diacylglycerol lipase beta (human) inhibition; Q8NCG7; HEK293T DAGLB membrane lysate, EnzChek fluorogenic substrate; inhibition, % at 5.17 µM; 340,000 compounds, 0.059% hits; AID 504411; in the data active = inhibition above about 34%;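 note: 0% = enzyme with vehicle and 100% = wells lacking enzyme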
NRP1-CendR mod: alters CendR peptide binding to human NRP-1. inhibition, % at 25 µM. AID 602438. FAM-RPARPAR peptide binding to NRP-1, fluorescence polarization. 360,000 compounds, 0.85% hits;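 active = inhibition or corrected inhibition above about 18%, plus a signal ratio from 0.5 to 1.5, limit read from the data, passing the limit was not always enough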
SENP1 inh: blocks the human SENP1 SUMO protease catalytic domain; Q9P0U3; recombinant SENP1 catalytic domain, CyPet-SUMO1-YPet FRET cleavage; inhibition, % at 10 µM; 360,000 compounds, 0.21% hits; AID 624204;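 active = inhibition at least 30% at 10 µM, raw YFP signal under a set limit, fluorescence ratio 0.5 to 1.5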;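 note: 0% = enzyme with DMSO and 100% = no enzyme wells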
Target sequence (Q9P0U3 419-644 limits assumed): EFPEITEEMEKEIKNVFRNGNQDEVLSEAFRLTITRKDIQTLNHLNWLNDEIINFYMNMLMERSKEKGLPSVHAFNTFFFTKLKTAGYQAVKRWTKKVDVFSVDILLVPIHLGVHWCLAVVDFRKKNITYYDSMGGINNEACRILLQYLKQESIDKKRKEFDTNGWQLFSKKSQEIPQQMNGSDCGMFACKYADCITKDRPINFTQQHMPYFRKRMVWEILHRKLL
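Test system: recombinant human SENP1 catalytic domain, His6-tagged / Medium: pH 8 Tris buffer with EDTA, NaCl, BME, BSA, NP40, catalase / Also added: SUMO1 FRET substrate flanked by Cypet and Ypet, 25 nM / Times: 50 min reaction at room temperature / Signal: FRET, CFP and YFP emission / Control set: no-enzyme low control and enzyme-plus-DMSO high control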
beta cell repl: MIN6 beta-cell proliferation induction | MIN6 cells proliferation, ATPlite luminescence, 48 h; cells starved in 0.2% serum; 100% = growth in 10% serum | proliferation, % at 10 µM | 330,000 compounds, 0.29% hits | AID 2380;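 active = compounds whose signal lies at least 3.5 SD above the mean of all wells on their plate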;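 note: 0% = DMSO-treated cells in low-serum medium and 100% = 10% serum control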
MT1-MMP act inh: MT1-MMP (human) activation inhibition | P50281 | HT1080 RFP-PRO-GFP cells, GFP/RFP ratio fluorescence, overnight; percent of plate control window, DMSO zero | GFP/RFP ratio change, % at 20 µM | 360,000 compounds, 0.061% hits;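 active = GFP/RFP ratio change of at least 30% with cell ATP level not reduced by more than half and red fluorescence within 50% of control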
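Assay system: RFP-PRO-GFP reporter HT1080 cells; read-out basis: GFP/RFP fluorescence ratio; benchmarks: DMSO wells and RFP-L50D-GFP cells; doses: 20 µM single dose, 1% DMSO; schedule: overnight cell settling, then overnight compound exposure, 37 °C, 5% CO2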
* = called active by the depositor; i = inactive; . = no result shown; + = active, no number.

SMILES	Myeloid diff 2	DAGLB inhibitor	NRP1-CendR mod	SENP1 inh	beta cell repl	MT1-MMP act inh
O=C(CCC(=O)Nc1ccccc1Cl)NN=C1CCCC1	i	1	22*	1	1	0
N=c1c2c(n(Cc3ccc(F)cc3)c3c1CCC3)CCCC2	i	-2	24*	0	-4	-14
CC1=CC(C)(C)n2c(O)c(N=NC(N)=S)c3c(C)ccc1c32	+	23	11	4	0	7
Cc1ccc(-c2nnc(N3CCN(C(=O)COc4cccc(C)c4)CC3)c3ccccc23)cc1	+	-2	12	2	-4	0
CCCC(C)NCC(=O)Nc1ccccc1-c1ccccc1 (stereo unspecified)	i	0	-23	5	-2	0
CCO[C@@H]1OC(C(=O)NCc2ccccc2)=C[C@H](c2coc3ccccc3c2=O)[C@H]1CCCO	i	-1	20*	0	6	11
CC(C(=O)N1CCc2ccccc21)N1CCN(S(=O)(=O)c2ccc(C(F)(F)F)cc2)CC1 (stereo unspecified)	i	-7	-5	0	-4	-1
CCN(CC)c1ccc(C=C2SC(=S)NC2=O)cc1	+	-79	140	-23	.	-23
O=c1[nH]n2c(C(F)(F)F)cc(C3CC3)nc2c1N=Nc1ccccc1	i	0	24*	3	-3	14
COc1ccc(CNC(=O)C[C@H]2C(=O)N(CCc3ccccc3)C[C@@H]2Cc2ccccc2)cc1	i	-1	18	0	-6	5
CCn1c(C)nnc1SCC(=O)NC1CCCCCC1	i	1	27*	1	-1	-1
S=C(NC1CCCCC1)NN(c1ccccc1)c1ccccc1	i	-2	-3	3	-6	-4
COc1ccc(C2=CC(=O)C[C@H](c3ccc(OC)c(OC)c3)C2)cc1	i	-3	21*	0	0	-1
Cc1nn(Cc2cccc(C(=O)NN)c2)c(C)c1Cl	+	-6	-11	2	-3	2
O=C(Cc1cn2ccsc2n1)NCc1ccccc1	i	-2	13	0	2	2
CC1(C)Cc2c(c(N3CCOCC3)nc3sc(-c4ccc(C(=O)O)o4)c(N)c23)CO1	+	2	-213	-24	-1	-7
C[C@H]1CN([C@@H](C)CO)C(=O)CCCn2nncc2CO[C@@H]1CN(C)S(=O)(=O)c1ccc2ccccc2c1	i	0	-4	-1	.	-3
C#CCOCCOCCOCCNc1nc(N2CCN(C(=O)CCCCCCCCCCNC(=O)Cn3cc(C[C@@H](C)O)nn3)CC2)nc(N2CCN(C(=O)CCCCCCCCCCNC(=O)[C@@H](CCSC)n3cc(CCO)nn3)CC2)n1	+	-5	4	1	-8	-1
Cc1ccc(OCC(=O)N(C)CC(=O)Nc2ccccc2Cl)c([N+](=O)[O-])n1	i	-1	-6	-2	-2	7
O=C(Cc1ccccc1)NC(NCCc1ccccc1)C(Cl)(Cl)Cl (stereo unspecified)	i	3	22*	1	-5	-3
COc1ccc(-n2nc3c(N4CCC(C(=O)N5CCC(C)CC5)CC4)nnc(C)c3c2C)cc1	+	-1	-122	68*	-4	-80
O=C(Nc1ccc(Oc2ccccc2)cc1)c1csc(COCCO)n1	i	.	-15	-6	.	1
COc1ccc(-c2cccc3c2NC(=O)C3=O)cc1OC	i	2	-4	-1	-4	-4
CC(=O)Nc1ccc(S(=O)(=O)N2CCN=C2SCc2cccnc2)cc1	i	-1	29*	0	-2	-5
O=C(COC(=O)c1cc(=O)[nH]c(=O)[nH]1)NCc1ccccc1	i	0	-2	4	0	-4
SMILES	Myeloid diff 2	DAGLB inhibitor	NRP1-CendR mod	SENP1 inh	beta cell repl	MT1-MMP act inh
O=C(CNS(=O)(=O)c1ccc(Br)s1)N1CCCC1	i	-1	8	0	-1	2
Cc1cccc(C(=O)NC(=S)Nc2ccc(Cc3ccncc3)cc2)c1	i	-4	11	2	0	-1
COc1cc(C(=O)OCCCOC(=O)c2cc(OC)c(OC)c(OC)c2)cc(OC)c1OC	i	-2	22*	4	-1	0
O=C(O)c1ccc(CNCc2cccc(OCc3ccc(F)cc3)c2)cc1	i	0	4	0	0	1
CCc1ccc(OCc2cccc(C(=O)N/N=C\c3cnn(C)c3C)c2)cc1	+	0	2	0	0	-1
c1ccc(C[C@H]2CN=C(Nc3ccccc3)N2CC2CCCCC2)cc1	+	-2	0	0	-4	6
COc1cccc(CNc2nc3cc(-c4ccc(OC)cc4C)sc3c(=O)n2C)c1	i	.	25*	1	.	-5
COCCNc1nc2c(c(=O)n(Cc3cccc(Cl)c3)c(=O)n2C)n1C	+	0	6	1	-5	0
CSC[C@H]1CN(c2ccccc2)C(=O)[C@@H]1CC(=O)Nc1ccc(Br)cc1	i	-6	2	1	.	6
Cc1cccc(-n2c(C)c(-c3ccccc3)[nH]c2=S)c1	+	0	-3	2	-5	5
N#CCS(=O)(=O)c1ccccc1	i	-1	24*	2	-1	5
CN(C)CCCN(Cc1ccccc1)C(=S)Nc1ccc(OC(F)F)cc1	i	0	4	2	0	-3
CN(CCNC(=O)c1cccc(N2CCCC2=O)c1)Cc1ccccc1	i	2	18*	0	-3	2
COc1cccc(Cn2cc(C(=O)NCCN(C)C)nn2)c1	i	-1	-6	0	-2	2
Cc1ccc(C(=O)NCCCc2ccccc2)c(C)c1	i	-9	22*	4	1	3
Cc1c(CCC(=O)O)c(=O)oc2cc3occ(-c4ccc(F)cc4)c3cc12	i	-5	-22	-3	-1	5
N/C(=N\OC(=O)C12CC3CC(CC(C3)C1)C2)c1ccccn1	i	0	-1	0	-2	-1
O=C(c1ccc2c(=O)n3c(nc2c1)CCCCC3)N1CCN(C(c2ccccc2)c2ccccc2)CC1	i	1	2	-1	-6	-8
CN1C=Nc2c(ncn2C2CCC(CO)O2)C1O (stereo unspecified)	i	.	-2	-1	.	8
COc1ccc(CNC(=O)CSc2ncn[nH]2)cc1OC	+	-3	-1	1	1	3
